# Compound activity: PubChem BioAssay, Broad Institute
# Compounds with a hit are over-represented: about 0.61% of the library has one in this group of screens.
# CFTR F508del cor: F508del CFTR correction, initial screen, CFBE line, single point | CFBE cells, YFP halide quenching; stimulated with forskolin plus potentiator P3; % fluorescence drop versus neutral controls | activity (quench increase), % at 7.58 µM | actives 0.36% (n = 350,000) | AID 720511, 2013;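 active means mean added fluorescence quench of at least 8% versus neutral control, with both replicates also reaching 8%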;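 further: cells transiently co-express mutant CFTR-F508del with the halide-sensitive YFP; corrector assay measuring rescue of mutant channel to the surface after 24 h compound exposure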
# E-sel inducer: E-selectin induction in HUVECs, primary screen, imaging, HUVEC, immunofluorescence imaging, single point | actives 0.37% (n = 260,000) | P16581 | activation, % at 7.58 µM | normalized: neutral wells 0, TNF-alpha wells 100 | AID 686992, 2013;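 active means mean E-selectin-positive cell signal at least 10% of the positive control, reached in at least 60% of replicates, without over 20% cell loss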
# Target sequence (P16581 whole entry, looked up): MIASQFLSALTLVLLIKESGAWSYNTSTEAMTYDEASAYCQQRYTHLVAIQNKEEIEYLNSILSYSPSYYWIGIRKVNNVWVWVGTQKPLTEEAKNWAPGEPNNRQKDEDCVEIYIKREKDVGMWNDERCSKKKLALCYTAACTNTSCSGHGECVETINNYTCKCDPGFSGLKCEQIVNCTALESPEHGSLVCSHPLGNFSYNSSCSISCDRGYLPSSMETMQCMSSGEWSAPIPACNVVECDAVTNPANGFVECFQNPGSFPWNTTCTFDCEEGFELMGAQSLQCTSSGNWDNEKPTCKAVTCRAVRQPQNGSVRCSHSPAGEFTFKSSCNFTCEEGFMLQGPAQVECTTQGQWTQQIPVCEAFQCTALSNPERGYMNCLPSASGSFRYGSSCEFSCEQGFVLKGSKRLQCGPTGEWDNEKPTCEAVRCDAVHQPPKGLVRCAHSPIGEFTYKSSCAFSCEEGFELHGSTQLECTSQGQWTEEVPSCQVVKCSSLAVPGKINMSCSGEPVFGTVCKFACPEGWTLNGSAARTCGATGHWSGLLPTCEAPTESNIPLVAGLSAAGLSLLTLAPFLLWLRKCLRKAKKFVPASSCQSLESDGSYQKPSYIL
#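 Test system: HUVEC; input: 3,000 HUVEC/well; measured by: immunofluorescence imaging; read-out: % PE-positive cells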
# Xi reactivation: activators of inactive X chromosome reactivation, primary screen, imaging, XiGFP fibroblasts, GFP high-content imaging, set 2; XiGFP mouse fibroblasts, % GFP-positive cells imaging, 3 d; cells co-treated with 5-aza-dC sensitizer; scaled so ellipticine positive control = 100%; activation, % at 7.58 µM; actives 0.055% (n = 360,000); AID 743238, 2013;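 active means mean normalized replicate activation at least 10% and every replicate at or above 10%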;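 further: 0% = median of on-plate neutral control wells and 100% = ellipticine 6 µM median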
#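 Material: SV40-immortalized XiGFP fibroblast cells, line 68-5-11 | Buffer or medium: DMEM containing 5-aza-dC | Dosing: One concentration, pinned | Times: 3 d treatment, 15 min room-temperature fixation | Controls: Ellipticine 6 µM positive control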
# Active calls of the source: *; · = no result shown; ! = not confirmed by another sample.
SMILES,CFTR F508del cor,E-sel inducer,Xi reactivation
CCC(=O)Oc1ccc(NC(=O)c2ccco2)cc1,0,3,0
COc1ccc(CN(C)C[C@@H]2Oc3ccc(NC(=O)Nc4ccc(F)cc4)cc3CC(=O)N([C@H](C)CO)C[C@H]2C)cc1,-2,83*,0
CN(C)C(=O)[C@H]1[C@H](CO)[C@H]2Cn3c(ccc(C4=CCCC4)c3=O)[C@@H]1N2C(=O)c1ccccc1,1,0,1
Cc1ccccc1S(=O)(=O)N[C@@H]1CC[C@H](CCn2cc(-c3ccccc3)nn2)O[C@H]1CO,-3,-1,1
COc1ccc2c(n1)Sc1nc3ccccc3nc1N2,-5,0,68*
O=C(c1ccccc1F)N1C[C@H]2[C@@H](c3ccccc31)[C@H](CO)N2C(=O)Nc1ccccc1,1,0,0
O=C(C1CCC1)N1CC[C@@H]2[C@H](CO)Nc3ccc(C#Cc4cccc(F)c4)cc3[C@@H]21,-1,31*,0
CCCCNc1ccc2c3c(cccc13)C(=O)N(CCCC)C2=O,1,0,123*
O=C(COC(=O)Cc1ccsc1)NCc1ccccc1,·,·,0
C[C@@H]1CN([C@@H](C)CO)C(=O)c2cc(NC(=O)Cn3cnnn3)ccc2O[C@H]1CN(C)Cc1ccc2c(c1)OCO2,·,0,0
COc1cc(C=c2c3ccccc3n3c2cc(-c2ccccc2)[n+]3C)cc(OC)c1OC,-2,139*,0
COc1ccc2[nH]c3c(=O)n(N)c(=O)[nH]c3c2c1,0,0,0
C[C@@H]1CN([C@H](C)CO)C(=O)Cc2cc(NC(=O)NC3CCCCC3)ccc2O[C@H]1CN(C)C(=O)Nc1ccccc1,-1,0,0
C[C@H](CO)N1C[C@H](C)[C@@H](CN(C)Cc2ccc(Oc3ccccc3)cc2)Oc2ccc(NC(=O)Cn3cnnn3)cc2C1=O,-2,-9,0
Cc1ccc(S(=O)(=O)N(C)C[C@@H]2Oc3ccc(N(C)C)cc3C(=O)N([C@@H](C)CO)C[C@@H]2C)cc1,0,-14,0
CCN(CC)C(=O)c1oc2ccc(S(=O)(=O)N3CCCCCC3)cc2c1C,-1,·,·
Cc1cc(OCC(=O)Nc2ccc(CN3CCCCC3)cc2)ccc1Cl,1,·,0
COc1ccc(Cc2nnc(NC(=O)c3ccc(F)cc3)s2)cc1OC,8.6*,·,0
CCCC(=O)Nc1ccc2c(c1)C(=O)N(C)[C@@H]1CC[C@H](CC(=O)NCCN3CCCCC3)O[C@H]1CO2,-3,0,0
C[C@@H]1CCCCO[C@H](CN(C)S(=O)(=O)c2cccs2)[C@H](C)CN([C@@H](C)CO)C(=O)c2cc(NC(=O)Cc3ccccc3)ccc2O1,-2,0,0
O=C(COC(=O)Cc1ccc(Br)cc1)NCc1ccccc1,-1,0,0
O=C(Cc1ccccn1)NCC[C@@H]1CC[C@H](NC(=O)Nc2ccc(C(F)(F)F)cc2)[C@H](CO)O1,12*,0,0
COc1ccc(CNC(=O)c2cc3c(c(-c4cccc(-c5ccc(C#N)cc5)c4)n2)[C@H](CCO)N([S@@](=O)C(C)(C)C)C3)cc1,0,5,0
Cc1cccc(S(=O)(=O)N2CC[C@@H]3[C@@H](CO)Nc4ccc(C#Cc5ccc(F)cc5)cc4[C@@H]32)c1,3,0,0
C[C@@H]1CN([C@@H](C)CO)C(=O)c2cc(NC(=O)CCCN(C)C)ccc2O[C@H]1CN(C)Cc1ccc(Cl)c(Cl)c1,4,0,0
SMILES,CFTR F508del cor,E-sel inducer,Xi reactivation
CN(C)c1ccc(C=c2c3ccccc3n3c2cc(-c2ccc(Cl)cc2)[n+]3C)cc1,1,122*,0
C[C@@H]1CCCCO[C@@H](CN(C)CC2CC2)[C@H](C)CN([C@@H](C)CO)C(=O)c2cc(NS(C)(=O)=O)ccc2O1,1,0,0
COc1ccc2[nH]c3c(C)c4ccncc4c(C)c3c2c1,16*,·,·
C[C@H](CO)N1C[C@H](C)[C@H](CN(C)Cc2ccncc2)Oc2ccc(NC(=O)CCC(F)(F)F)cc2CC1=O,1,314*,0
O=C(C1CCC1)N1CC[C@@H]2[C@@H](CO)Nc3ccc(C#Cc4cccc(F)c4)cc3[C@@H]21,0,7,0
C[C@H]1CN([C@@H](C)CO)C(=O)c2cc(C#CC3CC3)cnc2O[C@H]1CN(C)C(=O)c1ccncc1,-5,0,-1
COc1cc(C(=O)NC(C)c2cc(C)ccc2C)ccc1OCC(=O)N1CCOCC1 (centres undefined),-1,144*,0
CO[C@@H]1CN(C)C(=O)c2cc(NS(=O)(=O)c3ccccc3)ccc2OC[C@@H](C)N(Cc2cccnc2)C[C@@H]1C,-1,3,0
N=C1/C(=C\c2ccc(-c3cc(Cl)cc(Cl)c3)o2)C(=O)N=C2SC=C(c3ccccc3)N12,·,2,0
C[C@@H]1CN([C@@H](C)CO)C(=O)c2cc(C3=CCCCC3)cnc2O[C@H]1CN(C)C(=O)NC1CCCC1,-2,117*,-1
O=C(COC(=O)COc1ccccc1F)NCCc1ccc(F)cc1,9.1*,0,0
CCN(C(=O)COC(=O)c1cc2c(s1)CCCC2)c1c(N)n(Cc2ccccc2)c(=O)[nH]c1=O,15*,-1,-1
CCN1/C(=C/c2ccc3cc(C)cc(C)c3[n+]2CC)Sc2cc(C)ccc21,65*,·,110*
Cc1ccc(NCC(=O)N2CCN(S(=O)(=O)c3ccccc3)CC2)cc1F,-3,32*,0
COc1ccc(CN2CC3(C2)CN(C(=O)Nc2ccc(F)cc2)[C@@H](CO)c2[nH]c4cc(OC)ccc4c23)cc1,-1,0,0
O=C(CN1CCN(S(=O)(=O)c2ccccc2)CC1)Nc1ccccc1C(=O)c1ccccc1,·,-1,0
COc1ccccc1-c1cn(CC[C@H]2CC[C@H](NC(=O)C3CCCCC3)[C@H](CO)O2)nn1,-2,1,0
Cc1ccc(S(=O)(=O)N(C)C[C@H]2Oc3ccc(N(C)C)cc3C(=O)N([C@H](C)CO)C[C@@H]2C)cc1,0,-15,0
CC(C)CC#Cc1cnc2c(c1)C(=O)N([C@H](C)CO)C[C@@H](C)[C@H](CN(C)C(=O)Cc1ccncc1)O2,·,0,-1
CCc1noc(C)c1C(=O)N1CCN(c2cccc(C)c2C)CC1,-1,0,0
C[C@H]1CN([C@@H](C)CO)C(=O)c2cc(NS(=O)(=O)c3ccccc3)ccc2O[C@H]1CN(C)C(=O)Nc1cccc2ccccc12,1,0,0
CCCCNC(=O)N1CCN(c2ccccc2OCC)CC1,2,88*,0
CCSc1nnc(N2C(=O)C(O)=C(C(=O)c3ccco3)C2c2cccc(OC)c2)s1 (centres undefined),9.3*,·,0
